Measured values gathered from unrelated publications.
Lines come from different studies, so protocols differ.
Organism: Plasmodium falciparum
Observed: parasite growth

SMILES	test	system	setting	EC50 [nM]
COc1ccc(-n2ccnc2SCC(=O)Nc2cccc(C(F)(F)F)c2)c(OC)c1	SYBR Green	3D7	–	88.5
O=S(=O)(c1ccc(-c2ccc3ncnc(Nc4ccc(OCc5ccccc5)c(Cl)c4)c3c2)cc1)N1CCOCC1	SYBR Green	W2	drug-resistant strain, blood stage	720
Cc1cc(NC2Cc3cc(F)c(F)cc3C2)n2nc(C(C)(F)F)nc2n1	–	K1	drug-resistant strain, blood stage	49
Fc1cccc(COc2ccc(Nc3ncnc4ccc(-c5cccc(N6CCOCC6)c5)cc34)cc2Cl)c1	SYBR Green	W2	drug-resistant strain, blood stage	680
Cc1cc(N[C@H]2CCc3ccc(Cl)cc3C2)n2nc(C(C)(F)F)nc2n1	–	HB3	drug-resistant strain, blood stage	0.47
N#Cc1c(F)cccc1N1CCN(c2ccc(O)cc2)CC1	SYBR Green	3D7	72 h	> 12500
O=C1C(O)=C([C@H]2CC[C@H](c3ccc(Cl)cc3)CC2)C(=O)c2ccccc21	SYBR Green	D6	72 h, blood stage	< 0.25
Cc1cc(Nc2ccc(Cl)c(Cl)c2)n2nc(C)nc2n1	SYBR Green	3D7	–	106
CCN(CC)CCCC(C)Nc1ccnc2cc(Cl)ccc12 (stereo not drawn)	SYBR Green	D6	72 h, blood stage	9.1
C[C@@H]1C[C@@H]([C@H](O)CC2CC(=O)NC(=O)C2)C(=O)[C@@H](C)C1	SYBR Green	3D7	blood stage	200
COc1cc2[nH]c(C)c(-c3ccc(Oc4ccc(OC(F)(F)F)cc4)cc3)c(=O)c2cc1Cl	SYBR Green	D6	72 h, blood stage	0.9
Cc1noc(-c2cccs2)c1C(=O)NCCc1cccc(Cl)c1	SYBR Green	3D7	–	313
